Only some compounds are listed: those with a hit (about 4.7% of all), similar ones and a draw of the others.
ADAM17 inh: inhibits human ADAM17 | recombinant ADAM17, EDANS/DABCYL FRET peptide cleavage | inhibition, % at 6.95 µM | P78536 | hit rate 0.83% among 370,000 | AID 720648;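 active means inhibition above the mean of compounds lying between control limits plus 3 SD, set per campaign, cut at about 8.5% in these data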;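 further: 0% = DMSO-only wells as the low control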
SKN-1 inh: blocks SKN-1 activity in C. elegans. C. elegans VP596 Pgst-4::GFP/RFP ratio, acrylamide-induced, 24 h. inhibition, % at 21.8 µM. hit rate 0.49% among 360,000. AID 624304;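 active means interference check ratio from 0.5 to 1.5 plus GFP to RFP signal ratio inhibition reaching or exceeding a fixed threshold, cut at about 30% in these data, passing the limit was not always enough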
MT1-MMP act inh: inhibitors of human MT1-MMP activation; P50281; HT1080 RFP-PRO-GFP cells, GFP/RFP ratio fluorescence, overnight; percent of plate control window, DMSO zero; AID 651647; hit rate 0.061% among 360,000; GFP/RFP ratio change, % at 20 µM;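 active means GFP/RFP ratio change of at least 30% with cell ATP level not reduced by more than half and red fluorescence within 50% of control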
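Read-out: GFP/RFP fluorescence ratio; Test system: RFP-PRO-GFP reporter HT1080 cells; Compound dosing: single-point 20 µM compound, 1% DMSO; Times: overnight compound exposure at 37 °C.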
MPTP block: blocks calcium-induced mitochondrial swelling; isolated mouse mitochondria, Ca2+ swelling absorbance, 30 min; inhibition, % at 10 µM; hit rate 1.4% among 360,000;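 active means inhibition of 50% or more, scaled per plate between neutral and stimulator controls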;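 further: 0% = DMSO wells given calcium and 100% = 1 mM EGTA wells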
ADAM10 inh: inhibitors of human ADAM10; O14672; inhibition, % at 7 µM; hit rate 0.62% among 370,000; recombinant ADAM10, EDANS/DABCYL FRET peptide cleavage, 3 h;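 active means inhibition above a per-campaign cutoff equal to the mean of compounds falling between control-based bounds plus 3 SD, cut at about 20% in these data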;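 further: 0% = DMSO wells while the 100% control is not disclosed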
Target sequence (O14672 214-748 limits assumed): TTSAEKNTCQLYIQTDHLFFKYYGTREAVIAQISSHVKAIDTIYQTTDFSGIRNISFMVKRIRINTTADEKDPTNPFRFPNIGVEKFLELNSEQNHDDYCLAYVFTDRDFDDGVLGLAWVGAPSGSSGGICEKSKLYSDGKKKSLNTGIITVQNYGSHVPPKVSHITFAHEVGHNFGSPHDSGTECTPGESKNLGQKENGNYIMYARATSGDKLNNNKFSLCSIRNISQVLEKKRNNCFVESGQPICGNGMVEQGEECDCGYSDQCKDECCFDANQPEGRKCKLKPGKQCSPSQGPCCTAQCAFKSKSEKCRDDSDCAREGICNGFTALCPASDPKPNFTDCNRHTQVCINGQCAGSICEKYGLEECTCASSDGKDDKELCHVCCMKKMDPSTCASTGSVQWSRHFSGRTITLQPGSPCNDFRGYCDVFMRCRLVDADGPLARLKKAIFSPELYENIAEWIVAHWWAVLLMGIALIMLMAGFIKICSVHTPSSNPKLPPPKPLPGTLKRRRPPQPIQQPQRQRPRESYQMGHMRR
NR3A LBD binder: modulators (binders) of human NR3A ligand-binding domain. NR3A LBD differential scanning fluorimetry, Tm shift; 0% = protein alone, 100% = glycine-bound protein. hit rate 2.5% among 340,000. Tm shift relative to glycine control, % at 25 µM;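 active means melting temperature shift of at least 10% of the positive control shift, at one fixed dose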
Starred values were filed as active, the others as inactive; i = inactive; / = no result shown.

SMILES	ADAM17 inh	SKN-1 inh	MT1-MMP act inh	MPTP block	ADAM10 inh	NR3A LBD binder
CC(C)(C)C(=O)NCC12C=CC(O1)C1C(=O)N(c3ccccc3)C(=O)C12 (centres undefined)	-3.3	12.1	0.2	-0.3	-3.3	1.8
Cc1cc2ccccc2c(=O)n1CC(=O)NCC(=O)N1CCN(c2ccccc2)CC1	-3.2	-6.6	4.7	0.4	-23.4	6.8
CC(C)c1ccc(NC(=S)NCCc2c[nH]c3ccccc23)cc1	8.1	-3.3	3.6	36.4	19.4	30.6*
CC(=N\Nc1ccc(Cl)cc1)/C(=N/O)C(=O)Nc1ccccc1	-0.1	-5.4	-2.7	2.4	5.9	22.9*
O=c1[nH]c2ccc(S(=O)(=O)N3CCN(Cc4ccccc4)CC3)cc2[nH]c1=O	/	7.2	2.2	-0.2	/	11.1*
Cc1ccc(NC(=S)NCCc2c[nH]c3ccccc23)cc1	1.9	16.0	1.9	1.1	5.2	23.1*
O=P(Cc1ccccc1)(c1ccccc1)c1ccccc1	0.8	4.9	2.4	0.2	1.6	-0.6
COc1ccc(NC(=O)Cn2nnc(C(=O)Nc3ccc(F)c(Cl)c3)c2N)cc1OC	1.6	14.6	/	0.5	-1.9	77.5*
Cc1ccc(-c2cc(C(=O)N/N=C/c3cccnc3)n[nH]2)o1	-0.7	4.4	1.5	-0.5	-6.1	-0.2
COc1ccc(Oc2ccc(N/C=C3/CCCC3=O)cc2)cc1	1.2	9.6	-1.2	2.5	-4.8	16.8*
CCc1nc2ccc(C(=O)Nc3ccc4c(c3)OCC(=O)N4)cn2c1N(CC)CCOC	-0.6	18.1	-2.5	-2.5	-1.4	/
Cc1cc(-n2c(SCC(=O)Nc3ccc(Br)cc3)nc3n[nH]c(C)c3c2=N)ccc1Cl	-3.7	-1.9	2.9	2.6	-11.8	19.8*
CC(C)(C)C(=O)Nc1ccc(-c2cc3cc(Cl)ccc3o2)cc1	-5.8	-3.1	1.8	1.4	-3.7	1.5
COc1ccc(/C=N\NC(=O)c2cc(O)c(O)c(O)c2)cc1COc1ccc(C(=O)OCC(C)C)cc1	1.2	1.5	1.9	9.4	5.5	76.9*
CC(NC(=O)CSc1n[nH]c(N)n1)c1ccccc1 (centres undefined)	1.1	9.2	1.0	-1.0	5.9	-0.9
O=C(O)c1cccc(NC(=O)c2cn(-c3ccccc3)nc2-c2cccc(Br)c2)c1	2.7	26.1	6.0	0.6	7.1	14.8*
COc1ccc(CNC(=O)C2Cc3c(-c4cccc(F)c4)ccnc3O2)cc1OC (centres undefined)	-4.1	0.1	0.2	0.1	-8.5	/
CCNC(=S)Nc1ccc(-c2nc3ccccc3[nH]2)cc1	-15.5	1.9	7.5	-2.5	-48.1	27.7*
O=[N+]([O-])c1ccc(NC(=S)NCc2ccncc2)cc1	-2.4	9.8	0.2	27.7	-2.1	-1.9
CN(C)c1oc(-c2ccco2)nc1C#N	-288.3	59.2*	3.7	-1.2	i	5.2
Cc1nn(C)c(C)c1/C=N/NC(=O)C(C)(C)Oc1ccc(Cl)cc1	/	11.9	-10.0	-0.9	/	1.9
O=C(NCc1ccc(Cl)cc1)C1CCC(=O)N(C2CCCCCC2)C1 (centres undefined)	-0.1	-3.3	1.8	-1.9	1.6	10.0*
COc1ccc(-c2cn(CCc3c[nH]c4ccccc34)nn2)cc1	0.6	15.2	7.3	1.5	-3.6	19.4*
C/C(=N/NC(=O)c1ccccn1)c1c[nH]c2ccccc12	0.3	4.8	3.5	2.5	-2.9	4.0
COc1ccccc1NC(=S)NNC(=O)c1nn(C)c(C)c1Br	3.8	-1.6	0.4	-0.4	-0.7	-10.2
COc1ccc(C2=NOC(C(=O)N3CCN(C(=O)c4ccco4)CC3)C2)cc1OC (centres undefined)	-4.4	-0.8	1.0	-1.3	1.0	39.4*
CC(C)(C)NC(=O)NC(=O)COC(=O)c1ccc2c(c1)S(=O)(=O)N=C1CCCCCN12	-0.6	-0.8	2.5	1.0	4.8	-4.6
CC(C)[C@H](NC(=O)N1CCC(Cc2ccccc2)CC1)C(=O)O	-3.4	-12.6	-2.0	-0.8	0.8	-0.5
C#CCOc1ccccc1C(=O)NNc1ccc([N+](=O)[O-])cc1[N+](=O)[O-]	-2.2	/	/	/	-7.2	/

Screens as filed in PubChem BioAssay.
